Laboratory results from ChEMBL document CHEMBL3804761, “Synthesis of a stable and orally bioavailable englerin analogue” (Bioorg Med Chem Lett, 2016).

How the values were obtained:
Assay type in all cases: functional
[1] = Growth inhibition of human LOXIMVI cells incubated for 48 hrs by sulforhodamine B assay; settings: LOX IMVI
Procedure, shortened: (§1)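 NCI 60-cell-line panel, standard protocol. Cells exposed to compound for two days, growth read by sulforhodamine B staining. Tested at five 10-fold dilutions, top concentration 100 µM, to give dose-response curves.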

[2] = Growth inhibition of human RXF393 cells assessed as cell growth at 10 uM incubated for 48 hrs by sulforhodamine B assay relative to control; settings: RXF 393, 48 h, read-out: Activity
Procedure, shortened: (§2)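 Run in the standard NCI 60-cell-line screen. Cells were exposed to drug for two days, and the read-out was sulforhodamine B staining. Compound was tested at a single final concentration of 10 µM in every line, and results are reported as growth percent.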

Malme-3M [3] = test: Growth inhibition of human MALME-3M cells incubated for 48 hrs by sulforhodamine B assay; procedure, shortened: as §1
A549 [4] = test: Growth inhibition of human A549/ATCC cells incubated for 48 hrs by sulforhodamine B assay; settings: A549, 48 h; procedure, shortened: as §1
MDA-MB-435 [5] = test: Growth inhibition of human MDA-MB-435 cells incubated for 48 hrs by sulforhodamine B assay; settings: MDA-MB-435, 48 h; procedure, shortened: as §1
NCI-H226 = test: Growth inhibition of human NCI-H226 cells incubated for 48 hrs by sulforhodamine B assay; settings: NCI-H226, 48 h; procedure, shortened: as §1
[6] = Growth inhibition of human COLO205 cells incubated for 48 hrs by sulforhodamine B assay; settings: COLO 205, 48 h; procedure, shortened: as §1
MCF7 = test: Growth inhibition of human MCF7 cells assessed as cell growth at 10 uM incubated for 48 hrs by sulforhodamine B assay relative to control; settings: MCF7, 48 h, read-out: Activity; procedure, shortened: as §2
A549 [7] = test: Growth inhibition of human A549/ATCC cells assessed as cell growth at 10 uM incubated for 48 hrs by sulforhodamine B assay relative to control; settings: A549, 48 h, read-out: Activity; procedure, shortened: as §2
ACHN = test: Growth inhibition of human ACHN cells incubated for 48 hrs by sulforhodamine B assay; procedure, shortened: as §1
[8] = Growth inhibition of human HCT15 cells incubated for 48 hrs by sulforhodamine B assay; settings: HCT-15, 48 h; procedure, shortened: as §1
[9] = Growth inhibition of human Hs 578T cells assessed as cell growth at 10 uM incubated for 48 hrs by sulforhodamine B assay relative to control; settings: read-out: Activity
NCI-H460 = test: Growth inhibition of human NCI-H460 cells assessed as cell growth at 10 uM incubated for 48 hrs by sulforhodamine B assay relative to control; settings: NCI-H460, 48 h, read-out: Activity; procedure, shortened: as §2
SK-MEL-5 = test: Growth inhibition of human SK-MEL-5 cells assessed as cell growth at 10 uM incubated for 48 hrs by sulforhodamine B assay relative to control; settings: SK-MEL-5, 48 h, read-out: Activity; procedure, shortened: as §2
CCRF-CEM = test: Growth inhibition of human CCRF-CEM cells assessed as cell growth at 10 uM incubated for 48 hrs by sulforhodamine B assay relative to control; settings: read-out: Activity
Procedure, shortened: (§3)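 Single-dose screen in the NCI 60-cell-line panel at one final concentration of 10 µM. Two-day drug exposure with a sulforhodamine B endpoint. Values are growth percent for each cell line.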

[10] = Growth inhibition of human HCT116 cells incubated for 48 hrs by sulforhodamine B assay; settings: HCT-116, 48 h; procedure, shortened: as §1
MDA-MB-435 [11] = test: Growth inhibition of human MDA-MB-435 cells assessed as cell growth at 10 uM incubated for 48 hrs by sulforhodamine B assay relative to control; settings: MDA-MB-435, 48 h, read-out: Activity; procedure, shortened: as §2
[12] = Growth inhibition of human SKOV3 cells incubated for 48 hrs by sulforhodamine B assay; settings: SK-OV-3, 48 h
Procedure, shortened: (§4)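 Tested in the standard NCI 60-cell-line protocol with two-day drug exposure and a sulforhodamine B endpoint. Compounds were first screened at a single final concentration of 10 µM, reported as growth percent. They were then run as five 10-fold dilutions starting from a high concentration of 100 µM to give dose-response curves.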

Malme-3M [13] = test: Growth inhibition of human MALME-3M cells assessed as cell growth at 10 uM incubated for 48 hrs by sulforhodamine B assay relative to control; settings: read-out: Activity; procedure, shortened: as §2
[14] = Growth inhibition of human SF295 cells incubated for 48 hrs by sulforhodamine B assay; settings: SF-295, 48 h; procedure, shortened: as §1
[15] = Growth inhibition of human TK10 cells incubated for 48 hrs by sulforhodamine B assay; settings: TK-10, 48 h; procedure, shortened: as §4
[16] = Growth inhibition of human SF295 cells assessed as cell growth at 10 uM incubated for 48 hrs by sulforhodamine B assay relative to control; settings: SF-295, 48 h, read-out: Activity; procedure, shortened: as §2
[17] = Growth inhibition of human IGROV1 cells assessed as cell growth at 10 uM incubated for 48 hrs by sulforhodamine B assay relative to control; settings: IGROV-1, 48 h, read-out: Activity; procedure, shortened: as §2
SK-MEL-28 = test: Growth inhibition of human SK-MEL-28 cells assessed as cell growth at 10 uM incubated for 48 hrs by sulforhodamine B assay relative to control; settings: SK-MEL-28, 48 h, read-out: Activity; procedure, shortened: as §2
[18] = Growth inhibition of human OVCAR3 cells incubated for 48 hrs by sulforhodamine B assay; settings: OVCAR-3, 48 h; procedure, shortened: as §1
[19] = Growth inhibition of human HCT15 cells assessed as cell growth at 10 uM incubated for 48 hrs by sulforhodamine B assay relative to control; settings: HCT-15, 48 h, read-out: Activity; procedure, shortened: as §2
U-251 = test: Growth inhibition of human U251 cells assessed as cell growth at 10 uM incubated for 48 hrs by sulforhodamine B assay relative to control; settings: U-251, 48 h, read-out: Activity
Procedure, shortened: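 NCI 60-cell line standard protocol, one-dose screen: single final concentration 10 µM, 2-day drug exposure, sulforhodamine B (SRB) endpoint; read-out is growth percent relative to untreated control.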

NCI-H23 = test: Growth inhibition of human NCI-H23 cells incubated for 48 hrs by sulforhodamine B assay; settings: NCI-H23, 48 h; procedure, shortened: as §1
[20] = Growth inhibition of human HCC2998 cells assessed as cell growth at 10 uM incubated for 48 hrs by sulforhodamine B assay relative to control; settings: HCC 2998, 48 h, read-out: Activity; procedure, shortened: as §3
[21] = read-out: pLC50 (the source's name) (converted)

Question: Which results are given for `CC(C)[C@@]12C[C@@H](NC(=O)CO)[C@@](C)(O1)[C@@H]1CC[C@@H](C)[C@H]1[C@@H]2OC(=O)/C=C/C1CCCCC1`?
Answer: GI50 [1]: > 44.7 µM; LC50 [1]: > 44.7 µM; TGI ([1]; read-out: pTGI (converted)): > 44.7 µM; growth at 10 µM [2]: 95.4%; GI50 (Malme-3M [3]): > 44.7 µM; LC50 (Malme-3M [3]): > 44.7 µM; TGI (Malme-3M [3]; read-out: pTGI (converted)): > 44.7 µM; GI50 (A549 [4]): > 44.7 µM; LC50 (A549 [4]): > 44.7 µM; TGI (A549 [4]; read-out: pTGI (converted)): > 44.7 µM; GI50 (MDA-MB-435 [5]): > 44.7 µM; LC50 (MDA-MB-435 [5]): > 44.7 µM; TGI (MDA-MB-435 [5]; read-out: pTGI (converted)): > 44.7 µM; GI50 (NCI-H226): > 44.7 µM; LC50 (NCI-H226): > 44.7 µM; TGI (NCI-H226; read-out: pTGI (converted)): > 44.7 µM; GI50 [6]: > 44.7 µM; CC50 [6, 21]: > 44.7 µM; TGI ([6]; read-out: pTGI (converted)): > 44.7 µM; growth at 10 µM (MCF7): 94%; growth at 10 µM (A549 [7]): 92%; GI50 (ACHN): 17 µM; LC50 (concentration killing 50% of cells) (ACHN): > 44.7 µM; TGI (ACHN; read-out: pTGI (converted)): > 44.7 µM; GI50 [8]: > 44.7 µM; LC50 [8]: > 44.7 µM; TGI ([8]; read-out: pTGI (converted)): > 44.7 µM; growth at 10 µM [9]: 73%; growth at 10 µM (NCI-H460): 103%; growth at 10 µM (SK-MEL-5): 99.3%; growth at 10 µM (CCRF-CEM): 128%; GI50 [10]: > 44.7 µM; LC50 [10]: > 44.7 µM; TGI ([10]; read-out: pTGI (converted)): > 44.7 µM; growth at 10 µM (MDA-MB-435 [11]): 102%; GI50 [12]: > 44.7 µM; LC50 [12]: > 44.7 µM; TGI ([12]; read-out: pTGI (converted)): > 44.7 µM; growth at 10 µM (Malme-3M [13]): 109%; GI50 [14]: > 44.7 µM; LC50 (concentration causing 50% net cell kill) [14]: > 44.7 µM; TGI ([14]; read-out: pTGI (converted)): > 44.7 µM; GI50 [15]: > 44.7 µM; CC50 [15, 21]: > 44.7 µM; TGI ([15]; read-out: pTGI (converted)): > 44.7 µM; growth at 10 µM [16]: 86.3%; growth at 10 µM [17]: 103%; growth at 10 µM (SK-MEL-28): 98.9%; GI50 [18]: > 44.7 µM; LC50 [18]: > 44.7 µM; TGI ([18]; read-out: pTGI (converted)): > 44.7 µM; growth at 10 µM [19]: 102%; growth at 10 µM (U-251): 98.1%; GI50 (NCI-H23): > 44.7 µM; LC50 (NCI-H23): > 44.7 µM; TGI (NCI-H23; read-out: pTGI (converted)): > 44.7 µM

Question: Which growth at 10 µM [20] does the source give for `CC(C)[C@@]12C[C@@H](NC(=O)CF)[C@@](C)(O1)[C@@H]1CC[C@@H](C)[C@H]1[C@@H]2OC(=O)/C=C/c1ccccc1` here?
Answer: Its growth at 10 µM is 107%.

Question: What about the growth at 10 µM (MCF7) of the same compound?
Answer: The growth at 10 µM was 106%.

Question: And the growth at 10 µM (A549 [7])?
Answer: The growth at 10 µM was 94.4%.

Question: What about the growth at 10 µM [9] of the same compound?
Answer: The growth at 10 µM was 92.6%.

Question: What about the growth at 10 µM (NCI-H460) of the same compound?
Answer: The growth at 10 µM was 104%.

Question: What about the growth at 10 µM (SK-MEL-5) of the same compound?
Answer: The growth at 10 µM was 110%.

Question: What about the growth at 10 µM (CCRF-CEM) of the same compound?
Answer: The growth at 10 µM was 88.6%.

Question: And the growth at 10 µM (MDA-MB-435 [11])?
Answer: The growth at 10 µM was 106%.

Question: What about the growth at 10 µM (Malme-3M [13]) of the same compound?
Answer: The growth at 10 µM was 106%.

Question: What about the growth at 10 µM [16] of the same compound?
Answer: The growth at 10 µM was 105%.

Question: And the growth at 10 µM [17]?
Answer: The growth at 10 µM was 103%.

Question: And the growth at 10 µM (SK-MEL-28)?
Answer: Its growth at 10 µM is 110%.

Question: And the growth at 10 µM [19]?
Answer: The growth at 10 µM was 103%.

Question: And the growth at 10 µM (U-251)?
Answer: Its growth at 10 µM is 106%.
